From ChEMBL document CHEMBL1649356, “Triterpenoids from Aglaia abbreviata and their cytotoxic activities” (J Nat Prod, 2010)

Columns and labels:
Format in all cases: functional, cell-based
[1] = Cytotoxicity against human MCF7/ADR cells after 48 hrs by MTT assay; conditions: NCI/ADR-RES
Procedure, shortened: (§1)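 Cells grown in RPMI-1640 or DMEM with 10% FBS, 5% CO2, 37 °C. Adherent cells seeded and allowed 12 h to attach before compound addition; suspension cells seeded just before addition; initial density 1 × 10^5 cells/mL. Compound at 0.1, 1, 10, 100, 500 µM, triplicate, 48 h; doxorubicin positive control. Viability by MTT; IC50 by Reed and Muench method.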

[2] = system: SMMC-7721; experiment: Cytotoxicity against human SMMC7721 cells after 48 hrs by MTT assay; conditions: SMMC-7721, 48 h; procedure, shortened: as §1
[3] = system: KB; experiment: Cytotoxicity against human KB cells after 48 hrs by MTT assay; procedure, shortened: as §1
[4] = system: K562; experiment: Cytotoxicity against human K562 cells after 48 hrs by MTT assay; conditions: K562, 48 h; procedure, shortened: as §1
[5] = Cytotoxicity against human KB/VCR cells after 48 hrs by MTT assay; procedure, shortened: as §1
[6] = system: MCF7; experiment: Cytotoxicity against human MCF7 cells after 48 hrs by MTT assay; conditions: MCF7, 48 h; procedure, shortened: as §1

Structure (SMILES)	IC50 [1] [µM]	IC50 [2] [µM]	IC50 [3] [µM]	IC50 [4] [µM]	IC50 [5] [µM]	IC50 [6] [µM]
CC1(C)C(=O)CC[C@]2(C)[C@H]3CC[C@@H]4[C@@H]([C@]5(C)C=CC(=O)O5)CC[C@@]4(C)[C@]3(C)CC[C@@H]12 [AGLAIABBREVIATIN A]	> 10	> 10	> 10	> 10	> 10	> 10
C=C(C/C=C/C(C)(C)O)[C@H]1CC[C@]2(C)[C@@H]1CC[C@@H]1[C@@]3(C)CCC(=O)C(C)(C)[C@@H]3CC[C@]12C [AGLAIABBREVIATIN E]	> 10	4.2	2.7	1.8	0.83	> 10
CC(=O)[C@H]1CC[C@]2(C)[C@@H]1CC[C@@H]1[C@@]3(C)CC[C@@H](O)C(C)(C)[C@@H]3CC[C@]12C [AGLAIABBREVIATIN C]	> 10	> 10	> 10	> 10	1.1	> 10
CC(=O)O[C@@H]1CC[C@]2(C)[C@H]3CC[C@@H]4[C@@H]([C@]5(C)C=CC(=O)O5)CC[C@@]4(C)[C@]3(C)CC[C@H]2C1(C)C [AGLAIABBREVIATIN B]	> 10	> 10	> 10	> 10	> 10	> 10
CC(=O)O[C@@H]1CC[C@]2(C)[C@H]3CC[C@@H]4[C@@H]([C@@](C)(O)CCCC(C)(C)OO)CC[C@@]4(C)[C@]3(C)CC[C@H]2C1(C)C [AGLAIABBREVIATIN F]	5.5	1.4	0.6	0.46	0.31	> 10
COc1cccc2c1C(=O)c1c(O)c3c(c(O)c1C2=O)C[C@@](O)(C(=O)CO)C[C@@H]3O[C@H]1C[C@H](N)[C@H](O)[C@H](C)O1 [DOXORUBICIN]	> 10	0.37	0.012	0.17	0.45	0.54
CC1(C)C=CC[C@@](C)([C@H]2CC[C@]3(C)[C@@H]2CC[C@@H]2[C@@]4(C)CCC(=O)C(C)(C)[C@@H]4CC[C@]23C)O1 [AGLAIABBREVIATIN D]	> 10	2.1	1.2	1.2	0.96	> 10
